Test results reported in ChEMBL document CHEMBL1125495, “Inhibitors of human renin with C-termini derived from amides and esters of alpha-mercaptoalkanoic acids” (J Med Chem, 1992).

Tests used:
[1] = molecular target: T1, Renin (Homo sapiens, UniProt P00797); assay: Inhibition of human plasma renin; type: cell-free
T1 sequence (P00797 whole entry): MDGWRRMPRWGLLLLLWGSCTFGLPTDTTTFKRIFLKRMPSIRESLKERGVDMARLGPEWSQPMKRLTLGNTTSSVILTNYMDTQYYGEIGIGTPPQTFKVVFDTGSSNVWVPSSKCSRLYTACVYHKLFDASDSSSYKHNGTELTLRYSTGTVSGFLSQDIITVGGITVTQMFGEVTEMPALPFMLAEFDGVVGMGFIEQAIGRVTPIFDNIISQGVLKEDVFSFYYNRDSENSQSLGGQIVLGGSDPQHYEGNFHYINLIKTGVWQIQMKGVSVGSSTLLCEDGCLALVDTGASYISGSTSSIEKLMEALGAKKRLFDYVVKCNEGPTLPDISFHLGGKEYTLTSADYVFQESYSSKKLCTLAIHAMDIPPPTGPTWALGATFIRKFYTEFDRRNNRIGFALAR

[2] = tested on: Rhesus monkey; assay: In vivo effect on mean arterial pressure(peak deltaMAP) in sodium deficient rhesus monkeys after iv administration (dose 0.34 mg/kg).; type: functional, Cercopithecidae, Artery
[3] = tested on: Rhesus monkey; assay: Half life of hypotensive effect in sodium deficient rhesus monkeys after iv administration (dose 0.34 mg/kg).; type: functional, organism-based; design: dose 0.34 mg/kg; conditions: Cercopithecidae
[4] = molecular target: T2, Renin (Homo sapiens) (UniProt P00797); assay: In vivo inhibition of plasma renin activity in sodium deficient rhesus monkeys after iv administration (dose 0.34 mg/kg, determined at peak deltaMAP).; type: functional, organism-based; design: dose 0.34 mg/kg; conditions: Cercopithecidae, target entry is the homologue from another species, at 0.34 mg/kg
T2 sequence (whole entry): T1 sequence (P00797 whole entry)

[5] = tested on: Rhesus monkey; assay: In vivo effect on heart rate(peak deltaHR) in sodium deficient rhesus monkeys after iv administration (dose 0.34 mg/kg).; type: functional, Cercopithecidae
[6] = tested on: Rhesus monkey; assay: In vivo effect on heart rate(peak deltaHR) in sodium deficient rhesus monkeys after iv administration (dose 0.26 mg/kg).; type: functional, Cercopithecidae
Summary of the method: (§1)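 Conscious male and female rhesus monkeys (N = 2) with chronic arterial access ports for direct MAP and heart-rate monitoring, and venous catheters for dosing. Animals were kept on a low-sodium diet, given furosemide the evening before, and fasted 18 h before and during the study. Compound was given iv in 0.05% acetic acid/5% dextrose/H2O, 20 min after a vehicle control dose. Peak changes were averaged, and the hypotensive half-life was read from time plots.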

[7] = tested on: Rhesus monkey; assay: In vivo on mean arterial pressure(peak deltaMAP) in sodium deficient rhesus monkeys after iv administration (dose 0.26 mg/kg).; type: functional, Cercopithecidae, Artery; summary of the method: as §1
[8] = molecular target: T2, Renin (Homo sapiens); assay: In vivo inhibition of plasma renin activity in sodium deficient rhesus monkeys after iv administration (dose 0.26 mg/kg, determined at peak deltaMAP).; type: functional, organism-based; design: dose 0.26 mg/kg; conditions: Cercopithecidae, target entry is the homologue from another species, at 0.26 mg/kg
Summary of the method: (§2)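 Sodium-deficient rhesus monkeys (N = 2) were kept on a low-sodium diet, given furosemide the evening before, and fasted 18 h. Compound was given iv through a venous catheter in 0.05% acetic acid/5% dextrose/H2O, 20 min after vehicle. Blood was drawn periodically via an arterial access port for plasma renin activity. Percent inhibition was taken at peak ΔMAP.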

[9] = tested on: Rhesus monkey; assay: Half life of hypotensive effect in sodium deficient rhesus monkeys after iv administration (dose 0.26 mg/kg).; type: functional, organism-based; design: dose 0.26 mg/kg; conditions: Cercopithecidae; summary of the method: as §1
[10] = tested on: Rhesus monkey; assay: In vivo effect on mean arterial pressure(peak deltaMAP) in sodium deficient rhesus monkeys after iv administration (dose 0.063 mg/kg).; type: functional, Cercopithecidae, Artery; summary of the method: as §1
[11] = tested on: Rhesus monkey; assay: In vivo effect on heart rate(peak deltaHR) in sodium deficient rhesus monkeys after iv administration (dose 0.063 mg/kg).; type: functional, Cercopithecidae; summary of the method: as §1
[12] = molecular target: T2, Renin (Homo sapiens); assay: In vivo inhibition of plasma renin activity in sodium deficient rhesus monkeys after iv administration (dose 0.063 mg/kg, determined at peak deltaMAP).; type: functional, organism-based; design: dose 0.063 mg/kg; conditions: Cercopithecidae, target entry is the homologue from another species, at 0.063 mg/kg; summary of the method: as §2
[13] = tested on: Rhesus monkey; assay: Half life of hypotensive effect in sodium deficient rhesus monkeys after iv administration (dose 0.063 mg/kg).; type: functional, organism-based; design: dose 0.063 mg/kg; conditions: Cercopithecidae; summary of the method: as §1
[14] = molecular target: T2, Renin (Homo sapiens); assay: In vivo inhibition of plasma renin activity in sodium deficient rhesus monkeys after iv administration (dose 0.63 mg/kg, determined at peak deltaMAP).; type: functional, organism-based; design: dose 0.63 mg/kg; conditions: Cercopithecidae; target entry is the homologue from another species; at 0.63 mg/kg; summary of the method: as §2
[15] = tested on: Rhesus monkey; assay: In vivo effect on mean arterial pressure(peak deltaMAP) in sodium deficient rhesus monkeys after iv administration (dose 0.63 mg/kg).; type: functional, Cercopithecidae, Artery; summary of the method: as §1
[16] = tested on: Rhesus monkey; assay: In vivo effect on heart rate(peak deltaHR) in sodium deficient rhesus monkeys after iv administration (dose 0.63 mg/kg).; type: functional, Cercopithecidae; summary of the method: as §1
[17] = tested on: Rhesus monkey; assay: Half life of hypotensive effect in sodium deficient rhesus monkeys after iv administration (dose 0.63 mg/kg).; type: functional, organism-based; design: dose 0.63 mg/kg; conditions: Cercopithecidae; summary of the method: as §1
[18] = tested on: Rhesus monkey; assay: Half life of hypotensive effect in sodium deficient rhesus monkeys after iv administration (dose 0.99 mg/kg).; type: functional, organism-based; design: dose 0.99 mg/kg; conditions: Cercopithecidae; summary of the method: as §1
[19] = tested on: Rhesus monkey; assay: In vivo effect on mean arterial pressure(peak deltaMAP) in sodium deficient rhesus monkeys after iv administration (dose 0.99 mg/kg).; type: functional, Cercopithecidae, Artery; summary of the method: as §1
[20] = molecular target: T2, Renin (Homo sapiens); conditions: Cercopithecidae; at 0.99 mg/kg
[21] = tested on: Rhesus monkey; assay: In vivo effect on heart rate(peak deltaHR) in sodium deficient rhesus monkeys after iv administration (dose 0.99 mg/kg).; type: functional, Cercopithecidae; summary of the method: as §1
[22] = tested on: Rhesus monkey; assay: In vivo effect on heart rate(peak deltaHR) in sodium deficient rhesus monkeys after iv administration (dose 0.31 mg/kg).; type: functional, Cercopithecidae; summary of the method: as §1
[23] = tested on: Rhesus monkey; assay: In vivo effect on mean arterial pressure(peak deltaMAP) in sodium deficient rhesus monkeys after iv administration (dose 0.31 mg/kg).; type: functional, Cercopithecidae, Artery; summary of the method: as §1
[24] = tested on: Rhesus monkey; assay: Half life of hypotensive effect in sodium deficient rhesus monkeys after iv administration (dose 0.31 mg/kg).; type: functional, organism-based; design: dose 0.31 mg/kg; conditions: Cercopithecidae; summary of the method: as §1
[25] = molecular target: T2, Renin (Homo sapiens); conditions: Cercopithecidae; Plasma; at 0.63 mg/kg

With CC(C)CC(C(=O)NCCN1CCOCC1)S(=O)(=O)C[C@H](O)[C@H](CC1CCCCC1)NC(=O)[C@H](Cc1c[nH]cn1)NC(=O)[C@H](Cc1ccccc1)NC(=O)OC(C)(C)C (some centres undefined) the IC50 [1] was 0.077 µM.

For CC(C)(C)OC(=O)N[C@@H](Cc1ccccc1)C(=O)N[C@@H](Cc1c[nH]cn1)C(=O)N[C@@H](CC1CCCCC1)[C@@H](O)CSc1nnnn1CCc1ccncc1, the “Peak deltaMAP” value [2] was -22 mmHg, the T1/2 [3] was less than 10 min and the inhibition [4] was 95%. The “Peak deltaHR” value [5] was 1 beats min-1.

With CC(C)(C)OC(=O)N[C@@H](Cc1ccccc1)C(=O)N[C@@H](Cc1c[nH]cn1)C(=O)N[C@@H](CC1CCCCC1)[C@@H](O)CSCC(=O)NC1CN2CCC1CC2 (some centres undefined) the “Peak deltaHR” value [6] was -18 beats min-1, the “Peak deltaMAP” value [7] was -20 mmHg and the inhibition [8] was 93%. It also gave a T1/2 [9] of less than 10 min and an IC50 [1] of 0.029 µM.

For CC(C)(C)S(=O)(=O)[C@@H](Cc1ccccc1)C(=O)N[C@@H](Cc1c[nH]cn1)C(=O)N[C@@H](CC1CCCCC1)[C@@H](O)CS(=O)(=O)CC(=O)NCCN1CCOCC1, the “Peak deltaMAP” value [10] was -20.5 mmHg, the “Peak deltaHR” value [11] was -13 beats min-1 and the inhibition [12] was 94%. For the same compound, the T1/2 [13] was less than 10 min and the IC50 [1] was 0.0072 µM.

With CCOC(=O)CSC[C@H](O)[C@H](CC1CCCCC1)NC(=O)[C@H](Cc1c[nH]cn1)NC(=O)[C@H](Cc1ccccc1)NC(=O)OC(C)(C)C the inhibition [14] was 87%, the “Peak deltaMAP” value [15] was -15 mmHg and the “Peak deltaHR” value [16] was -23 beats min-1. It also gave a T1/2 [17] of less than 10 min.

For CC(C)(C)OC(=O)N[C@@H](Cc1ccccc1)C(=O)N[C@@H](Cc1cnc[nH]1)C(=O)N[C@@H](CC1CCCCC1)[C@@H](O)C[S+]([O-])CC(=O)NCCN1CCOCC1 (some centres undefined), the IC50 [1] was 0.019 µM.

For CC(C)(C)OC(=O)N[C@@H](Cc1ccccc1)C(=O)N[C@@H](Cc1c[nH]cn1)C(=O)N[C@@H](CC1CCCCC1)[C@@H](O)CSCC(=O)NCc1ccncc1, the T1/2 [18] was less than 10 min, the “Peak deltaMAP” value [19] was -16 mmHg and the inhibition [20] was 88%. The “Peak deltaHR” value [21] was -26 beats min-1.

For CN1CCN(C(=O)CSC[C@H](O)[C@H](CC2CCCCC2)NC(=O)[C@H](Cc2c[nH]cn2)NC(=O)[C@H](Cc2ccccc2)NC(=O)OC(C)(C)C)CC1, the “Peak deltaHR” value [22] was 4 beats min-1, the “Peak deltaMAP” value [23] was -25 mmHg and the T1/2 [24] was less than 10 min. The inhibition [25] was 86%.

CC(C)(C)OC(=O)N[C@@H](Cc1ccccc1)C(=O)N[C@@H](Cc1cnc[nH]1)C(=O)N[C@@H](CC1CCCCC1)[C@@H](O)CS(=O)(=O)CC(=O)NCCN1CCOCC1 was tested, and the IC50 [1] was 0.0094 µM.
